# ChEMBL document CHEMBL1155317, “Design and optimisation of potent gp120-CD4 inhibitors” (Bioorg Med Chem Lett, 2009)
# Tests used:
# [1] = Inhibition of HIV1 NL4-3 gp160 assessed as inhibition of interaction between gp120 and host CD4 receptor by cell-cell fusion assay; parameters: species or system Human immunodeficiency virus 1
# [2] = tested on: Human immunodeficiency virus 1; assay: Antiviral activity against Human immunodeficiency virus 1 NL4-3 infected HeLaP4 cells after 5 days by beta-galactosidase reporter assay; type: functional, organism-based; settings: Human immunodeficiency virus 1, NL4-3, HeLaP4, 120 h
# How it was run: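 HeLa-P4 cells were premixed with NL4-3 virus and added at 10^5 cells/mL to wells containing diluted compound. Plates were incubated for 5 days at 37 °C in humidified 5% CO₂. Infection was quantified with a β-galactosidase reporter assay.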
# [3] = Clearance in rat at 1 mg/kg, iv and 1 mg/kg, po; type: ADME, organism-based; settings: in vivo
# Rattus norvegicus [4] = assay: Unbound clearance in rat at 1 mg/kg, iv and 1 mg/kg, po; type: ADME, organism-based; settings: in vivo
# Rattus norvegicus [5] = assay: Unbound volume of distribution in rat at 1 mg/kg, iv and 1 mg/kg, po; type: ADME, organism-based; settings: in vivo
# [6] = Bioavailability in rat at 1 mg/kg; type: ADME, organism-based; settings: in vivo
# [7] = Fraction of compound absorbed in rat at 1 mg/kg, iv and 1 mg/kg, po; type: ADME, organism-based; settings: in vivo, read-out: Fabs
# [8] = Half life in rat at 1 mg/kg, iv and 1 mg/kg, po; type: ADME, organism-based; settings: in vivo
SMILES,IC50 [1] [nM],IC50 [2] [nM],also measured
C[C@H](Oc1cccc2nc(N(C)C)ccc12)C(=O)N1CCN(C(=O)c2ccccc2)C[C@H]1C,3200,,
CNC(=O)c1cc(OC)c(O[C@@H](C)C(=O)N2CCN(c3nccn3CC3CC3)C[C@H]2C)cn1,1900,,
CC(Oc1ccnc2ccccc12)C(=O)N1CCN(C(=O)c2ccccc2)C[C@H]1C (some centres not stated),7430,,
CNC(=O)c1ccc(O[C@@H](C)C(=O)N2CCN(C(=O)c3ccccc3)C[C@H]2C)c2c(C)n[nH]c12,> 10000,,
Cc1n[nH]c2cccc(OC(C)C(=O)N3CCN(C(=O)c4ccccc4)C[C@H]3C)c12 (some centres not stated),16,36,
CC(Oc1cccc2ccncc12)C(=O)N1CCN(C(=O)c2ccccc2)C[C@H]1C (some centres not stated),575,2040,
CNC(=O)c1cc(OC)c(O[C@@H](C)C(=O)N2CCN(c3ncnc4[nH]cnc34)C[C@H]2C)cn1,296,,
CC(Oc1cccc2c(=O)[nH]ccc12)C(=O)N1CCN(C(=O)c2ccccc2)C[C@H]1C (some centres not stated),68,1050,
CNC(=O)c1cc(OC)c(O[C@@H](C)C(=O)N2CCN(c3ncccn3)C[C@H]2C)cn1,71,1620,

# Continued by falling IC50 [1], values first:
IC50 [1] [nM],IC50 [2] [nM],SMILES,also measured
9370,,CC(Oc1cncc2ccccc12)C(=O)N1CCN(C(=O)c2ccccc2)C[C@H]1C (some centres not stated),
433,449,CC(Oc1cccc2cccnc12)C(=O)N1CCN(C(=O)c2ccccc2)C[C@H]1C (some centres not stated),
123,1070,CC(Oc1cccc2ccccc12)C(=O)N1CCN(C(=O)c2ccccc2)C[C@H]1C (some centres not stated),
42,979,CNC(=O)c1cc(OC)c(O[C@@H](C)C(=O)N2CCN(c3n[nH]c4ccccc34)C[C@H]2C)cn1,
29,> 1000,CNC(=O)c1cc(OC)c(O[C@@H](C)C(=O)N2CCN(c3nccc4[nH]ccc34)C[C@H]2C)cn1,
15,79,Cc1nn(C)c2cccc(OC(C)C(=O)N3CCN(C(=O)c4ccccc4)C[C@H]3C)c12 (some centres not stated),
5,13,CNc1ccc2c(O[C@@H](C)C(=O)N3CCN(C(=O)c4ccccc4)C[C@H]3C)cccc2n1,clearance [3]: 27 mL/min/kg; CL free (Rattus norvegicus [4]): 129 mL/min/kg; Vdu (Rattus norvegicus [5]): 10.5 L/kg; bioavailability [6]: 42%; Fa [7]: 60%; half-life [8]: 54 min
